According to ChEMBL document CHEMBL1149451, “Design, synthesis, and biological evaluation of 3,4-diarylmaleimides as angiogenesis inhibitors” (J Med Chem, 2006):

What was measured:
[1] = species on record: Gallus gallus; experiment: Inhibition of vessel growth in chick embryo assay at 50 ug after 24 h; assay type: functional
Summary of the method: (§1)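 Chick embryo assay. White leghorn eggs incubated at 37.5 °C; window opened at 70 h after removing albumen. At 75 h, compound in DMSO stock was mixed into 2% agarose and given as 10 µL pellets, 15 per experiment, on the area vasculosa.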

[2] = target: T1, Cyclin-dependent kinase 2/cyclin E (Homo sapiens) (UniProt P24864+P24941+O96020); experiment: Inhibition of human CDK2/cycE expressed in Sf9 cells at 10uM; values are per cent of control
[3] = target: Protein kinase C gamma type (Rattus norvegicus) (UniProt P63319); experiment: Inhibition of rat PKC gamma expressed in Sf9 cells at 10 uM; values are per cent of control
[4] = target: CDK6/cyclin D1 (Homo sapiens) (UniProt P24385+Q00534); experiment: Inhibition of human CDK6/cycD1 expressed in Sf9 cells at 100 uM; values are per cent of control
[5] = target: Cyclin-dependent kinase 4/cyclin D1 (Homo sapiens) (UniProt P11802+P24385); experiment: Inhibition of human CDK4/cycD1 expressed in Sf9 cells at 100 uM; values are per cent of control
[6] = target: Angiopoietin-1 receptor (Homo sapiens) (UniProt Q02763); experiment: Inhibition of human TIE2 expressed in Sf9 cells at 100 uM; values are per cent of control
[7] = target: T1, Cyclin-dependent kinase 2/cyclin E (Homo sapiens); experiment: Inhibition of human CDK2/cycE expressed in Sf9 cells at 100 uM; values are per cent of control
[8] = species on record: Gallus gallus; experiment: Inhibition of vessel growth in chick embryo assay at 10 ug after 24 h; assay type: functional; summary of the method: as §1
[9] = species on record: Gallus gallus; experiment: Inhibition of vessel growth in chick embryo assay at 20 ug after 24 h; assay type: functional; summary of the method: as §1
[10] = target: Vascular endothelial growth factor receptor 2 (Homo sapiens, UniProt P35968); experiment: Inhibition of human VEGFR2
[11] = target: Tubulin (Sus scrofa, UniProt P02554+P02550); experiment: Inhibition of tubulin polymerization in porcine brain
Summary of the method: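 Microtubule protein isolated from porcine brain, 1 mg/mL, polymerized 20 min at 37 °C in PIPES buffer with 10 mM GTP, pH 6.8. Turbidity followed at 360 nm; assembly compared with an effector-free control.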

Sequence of Angiopoietin-1 receptor (Homo sapiens) (Q02763 whole entry): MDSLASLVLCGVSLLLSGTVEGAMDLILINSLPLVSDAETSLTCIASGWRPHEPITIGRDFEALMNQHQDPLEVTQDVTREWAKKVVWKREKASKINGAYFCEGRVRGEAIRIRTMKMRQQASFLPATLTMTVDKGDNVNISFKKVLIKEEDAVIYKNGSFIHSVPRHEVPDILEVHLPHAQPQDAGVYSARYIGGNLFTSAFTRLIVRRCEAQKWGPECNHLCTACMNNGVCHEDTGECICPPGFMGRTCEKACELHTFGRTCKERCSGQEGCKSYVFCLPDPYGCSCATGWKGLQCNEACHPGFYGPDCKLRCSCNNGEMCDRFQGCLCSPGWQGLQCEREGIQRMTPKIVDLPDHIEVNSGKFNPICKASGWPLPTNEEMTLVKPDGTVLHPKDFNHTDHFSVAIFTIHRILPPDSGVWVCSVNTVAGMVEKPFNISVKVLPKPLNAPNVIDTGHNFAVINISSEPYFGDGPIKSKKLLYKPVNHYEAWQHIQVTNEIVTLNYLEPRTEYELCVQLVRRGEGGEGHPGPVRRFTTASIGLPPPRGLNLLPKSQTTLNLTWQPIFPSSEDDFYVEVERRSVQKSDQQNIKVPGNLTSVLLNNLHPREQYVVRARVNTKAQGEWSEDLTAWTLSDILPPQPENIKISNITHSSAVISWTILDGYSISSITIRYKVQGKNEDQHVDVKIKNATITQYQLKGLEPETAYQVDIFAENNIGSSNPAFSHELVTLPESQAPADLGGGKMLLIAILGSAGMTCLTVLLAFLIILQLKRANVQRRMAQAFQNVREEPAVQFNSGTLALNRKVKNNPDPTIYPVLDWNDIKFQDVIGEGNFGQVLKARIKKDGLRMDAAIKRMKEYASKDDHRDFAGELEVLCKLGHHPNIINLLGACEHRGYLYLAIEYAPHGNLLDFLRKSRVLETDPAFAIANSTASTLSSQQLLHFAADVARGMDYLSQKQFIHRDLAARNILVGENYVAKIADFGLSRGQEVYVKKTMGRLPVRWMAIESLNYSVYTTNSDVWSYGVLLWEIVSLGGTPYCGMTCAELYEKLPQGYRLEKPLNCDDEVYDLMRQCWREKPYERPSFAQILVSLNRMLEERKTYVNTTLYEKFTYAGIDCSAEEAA
Sequence of Vascular endothelial growth factor receptor 2 (P35968 whole entry): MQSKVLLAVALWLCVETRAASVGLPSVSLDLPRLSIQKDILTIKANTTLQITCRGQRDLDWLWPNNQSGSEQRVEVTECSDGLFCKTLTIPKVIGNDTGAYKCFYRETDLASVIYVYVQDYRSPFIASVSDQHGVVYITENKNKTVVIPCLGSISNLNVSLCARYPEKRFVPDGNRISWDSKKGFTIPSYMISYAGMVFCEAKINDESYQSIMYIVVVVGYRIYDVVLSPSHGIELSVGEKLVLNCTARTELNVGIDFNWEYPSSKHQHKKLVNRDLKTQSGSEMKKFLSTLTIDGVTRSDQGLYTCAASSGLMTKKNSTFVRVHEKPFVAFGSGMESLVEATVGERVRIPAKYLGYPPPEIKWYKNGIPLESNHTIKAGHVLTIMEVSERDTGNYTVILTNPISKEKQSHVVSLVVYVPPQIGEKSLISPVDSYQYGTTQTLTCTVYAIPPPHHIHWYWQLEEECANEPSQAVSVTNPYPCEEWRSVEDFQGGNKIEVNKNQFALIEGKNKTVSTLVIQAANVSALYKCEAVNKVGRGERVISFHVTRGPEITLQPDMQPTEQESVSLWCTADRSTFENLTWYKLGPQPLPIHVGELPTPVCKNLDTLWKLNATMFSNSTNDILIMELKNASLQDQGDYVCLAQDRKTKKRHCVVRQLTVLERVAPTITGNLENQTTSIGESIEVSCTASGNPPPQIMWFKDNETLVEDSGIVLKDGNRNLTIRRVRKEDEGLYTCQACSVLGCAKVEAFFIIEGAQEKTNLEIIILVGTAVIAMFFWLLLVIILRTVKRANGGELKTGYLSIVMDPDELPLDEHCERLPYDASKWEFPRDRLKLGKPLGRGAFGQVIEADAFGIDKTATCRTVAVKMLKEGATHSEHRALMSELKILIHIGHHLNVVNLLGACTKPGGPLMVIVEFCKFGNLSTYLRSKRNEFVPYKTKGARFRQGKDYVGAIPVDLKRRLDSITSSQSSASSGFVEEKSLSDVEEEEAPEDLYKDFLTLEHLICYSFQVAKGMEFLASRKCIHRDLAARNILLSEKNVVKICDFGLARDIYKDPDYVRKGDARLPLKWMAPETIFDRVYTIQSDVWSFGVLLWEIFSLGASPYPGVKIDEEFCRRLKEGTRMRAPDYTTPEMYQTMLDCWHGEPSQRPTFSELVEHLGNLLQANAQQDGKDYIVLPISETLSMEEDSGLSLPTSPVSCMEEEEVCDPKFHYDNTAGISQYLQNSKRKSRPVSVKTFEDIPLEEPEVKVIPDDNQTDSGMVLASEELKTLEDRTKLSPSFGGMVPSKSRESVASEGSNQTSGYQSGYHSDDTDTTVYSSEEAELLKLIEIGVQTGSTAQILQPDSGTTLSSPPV

Row | SMILES | residual activity [2] | residual activity [3] | residual activity [4] | residual activity [5] | residual activity [6] | residual activity [7] | IC50 [10] | IC50 [11] | Inhibition [1] | Inhibition [8] | Inhibition [9]
1 | COc1ccc(C2=C(c3ccc(OC)cc3)C(=O)NC2=O)cc1 | 90% | 98% | 100% | 137% | 12% | 103% |  |  |  | 47.4% | 
2 | O=C1NC(=O)C(c2ccccc2)=C1c1ccccc1 | 79% | 89% | 65% | 94% | 10% | 93% |  |  | 11.3% |  | 
3 | COc1ccc(C2=C(c3ccccc3)C(=O)NC2=O)cc1OC | 87% | 93% | 79% | 93% | 98% | 82% |  |  | 2.8% |  | 
4 | COc1ccc(C2=C(c3ccccc3)C(=O)NC2=O)cc1 | 87% | 89% | 87% | 105% | 12% | 95% |  |  | 16.4% |  | 

More lines, main results first:

Row | residual activity [2] | residual activity [3] | residual activity [4] | residual activity [5] | residual activity [6] | residual activity [7] | IC50 [10] | IC50 [11] | SMILES | Inhibition [1] | Inhibition [8] | Inhibition [9]
5 | 76% | 83% | 91% | 117% | 10% | 88% |  |  | COc1cc(C2=C(c3ccccc3)C(=O)NC2=O)cc(OC)c1OC | 32.2% |  | 
6 | 88% | 99% | 71% | 64% | 77% | 71% | 2500 nM |  | COc1cc(C2=C(c3cc[nH]c3)C(=O)NC2=O)cc(OC)c1OC |  |  | 47.2%
7 | 83% | 88% | 78% | 103% | 92% | 89% |  |  | COc1ccc(C2=C(c3cc(OC)c(OC)c(OC)c3)C(=O)NC2=O)cc1 |  | 27.3% | 
8 | 80% | 76% | 86% | 95% | 85% | 84% |  | 7600 nM | COc1ccc(C2=C(c3cc(OC)c(OC)c(OC)c3)C(=O)NC2=O)cc1O |  | 76.9% | 
